Assay results from ChEMBL document CHEMBL3526143, “Pulmonary metabolism of resveratrol: in vitro and in vivo evidence” (Drug Metab Dispos, 2013).

What was measured:
[1] = Plasma protein binding in mouse at 20 uM by equilibrium dialysis method; assay type: ADME, cell-free; conditions: read-out: PPB (converted)
Outline: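 Equilibrium dialysis uses 5K MWCO membranes on a rotator at 37°C under 10% CO2. Thawed mouse plasma is adjusted to pH 7.4, and each analyte is tested at 20 µM; n = 3.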

[2] = Partial substrate inhibition in mouse lung S9 fractions treated with trans-resveratrol preincubated for 3 mins followed by PAPS addition measured after 60 mins by Eadie-Hofstee plot analysis; assay type: ADME
Outline: (§1)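 Sulfation uses pooled lung S9 (mouse 1 mg/ml, human 0.5 mg/ml final) with substrate at 0.01 µM–5 mM in 2% HP-β-CD, 5 mM MgCl2 and 10 mM potassium phosphate pH 6.5 at 37°C. After 3 min preincubation, 1 mM PAPS is added for 60 min, and the reaction is stopped with ascorbic acid and cold methanol. Triplicates are run, with a control lacking PAPS. Kinetics are fitted by nonlinear regression (partial substrate inhibition) after Eadie-Hofstee inspection.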

[3] = Partial substrate inhibition in human lung S9 fractions treated with trans-resveratrol preincubated for 3 mins followed by PAPS addition measured after 60 mins by Eadie-Hofstee plot analysis; assay type: ADME; outline: as §1
[4] = Partial substrate inhibition in mouse lung S9 fractions treated with trans-resveratrol preincubated for 3 mins followed by UDPGA addition measured after 60 mins by Eadie-Hofstee plot analysis; assay type: ADME
Outline: (§2)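 Pooled mouse lung S9 (0.5 mg/ml final) is incubated with substrate at 0.01 µM–5 mM in 2% final HP-β-CD, alamethicin 10 µg/ml, 5 mM MgCl2 and Tris-HCl 100 mM pH 7.4 at 37°C. The reaction is started with 5 mM UDPGA and stopped at 60 min with ascorbic acid and cold methanol. Triplicates are run, with a control lacking UDPGA. Data are screened on Eadie-Hofstee plots and fitted by nonlinear regression to a partial substrate inhibition model.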

[5] = Drug level in human lung microsomes treated with trans-resveratrol at 0.5 mM measured at 60 mins; assay type: ADME; conditions: 1 h, 500 µM
Outline: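 Pooled human lung microsomes at 0.1, 0.5 and 2.5 mg/ml final, with 0.5 mM substrate in 2% final HP-β-CD, are incubated with UDPGA cofactor for 60 min. Glucuronide is quantified by LC-MS/MS, with an LOQ of 10 ng/ml.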

[6] = AUC (0 to infinity) in C57BL/6 mouse at 15 mg/kg, iv; assay type: ADME, organism-based; design: time infinity, dose 15 mg/kg, route intravenous; conditions: plasma
Outline: (§3)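 Male C57BL/6 mice, 20–25 g, given a single IV dose of 15 mg/kg in 20% HP-β-CD in saline. Blood (20 µl) is drawn serially through a carotid artery cannula at 2.5–600 min, and plasma is assayed by LC-MS/MS. Noncompartmental analysis gives AUC by the linear trapezoidal rule, CL = dose/AUC0-inf, Vss = CL × MRT0-inf and t1/2 = 0.693/λ; n = 5.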

[7] = Clearance in C57BL/6 mouse at 15 mg/kg, iv; assay type: ADME, organism-based; design: dose 15 mg/kg, route intravenous; conditions: in vivo; outline: as §3
[8] = Volume of distribution at steady state in C57BL/6 mouse at 15 mg/kg, iv; assay type: ADME, organism-based; design: dose 15 mg/kg, route intravenous; conditions: in vivo, read-out: Vdss; outline: as §3
[9] = Terminal half life in C57BL/6 mouse at 15 mg/kg, iv; assay type: ADME, organism-based; design: dose 15 mg/kg, route intravenous; conditions: in vivo, read-out: beta t1/2; outline: as §3
[10] = Bioavailability in C57BL/6 mouse at 15 mg/kg, iv; assay type: ADME, organism-based; conditions: in vivo
[11] = Drug metabolism in mouse lung S9 fractions assessed as trans-resveratrol-3-O-glucuronide formation preincubated for 3 mins followed by UDPGA addition measured after 60 mins by Eadie-Hofstee plot analysis; assay type: ADME, tissue-based; conditions: s9, 1 h; outline: as §2
[12] = Drug metabolism in mouse lung S9 fractions assessed as trans-resveratrol-3-sulfate formation preincubated for 3 mins followed by PAPS addition measured after 60 mins by Eadie-Hofstee plot analysis; assay type: ADME, tissue-based; conditions: s9, 1 h; outline: as §1
[13] = Drug metabolism in human lung S9 fractions assessed as trans-resveratrol-3-sulfate formation preincubated for 3 mins followed by PAPS addition measured after 60 mins by Eadie-Hofstee plot analysis; assay type: ADME, tissue-based; conditions: s9, 1 h; outline: as §1

| fraction unbound at 20 µM [1] | Ki [2] [mM] | Ki [3] [mM] | Ki [4] [mM] | Drug metabolism [5] [ng/mL] | AUC(0-inf) [6] [µM·h] | clearance [7] [L/h/kg] | Vd [8] [L/kg] | half-life [9] [h] | bioavailability [10] [%] | Km [11] [µM] | Vmax [11] [pmol/min/mg] | Km [12] [µM] | Vmax [12] [pmol/min/mg] | Km [13] [µM] | Vmax [13] [pmol/min/mg] | Structure (SMILES) |
| --- | --- | --- | --- | --- | --- | --- | --- | --- | --- | --- | --- | --- | --- | --- | --- | --- |
| 0.128 | 2.02 | 23.2 | – | – | – | – | – | – | – | – | – | – | – | – | – | O=S(=O)(O)Oc1cc(O)cc(/C=C/c2ccc(O)cc2)c1 |
| 0.333 | – | – | 6.63 | < 10 | – | – | – | – | – | – | – | – | – | – | – | O=C(O)[C@H]1O[C@@H](Oc2cc(O)cc(/C=C/c3ccc(O)cc3)c2)[C@H](O)[C@@H](O)[C@@H]1O |
| 0.0805 | – | – | – | – | 4.92 | 16.8 | 34.9 | 1.69 | 49.9 | 7.34 | 324.4 | 2.69 | 7.05 | 4.45 | 16.15 | Oc1ccc(/C=C/c2cc(O)cc(O)c2)cc1 [RESVERATROL] |
